Drawing on ChEMBL document CHEMBL1128718, “2-Substituted penems with amino acid-related side chains: synthesis and antibacterial activity of a new series of beta-lactam antibiotics” (1995), this text covers MIC for seven molecules.

SMILES strings stand for the structures. Converted amounts (≈) assume the structure as drawn.

What all share (format): functional
Test [1] relates to Escherichia coli. Put plainly: In Vitro antibacterial activity against (Ec TEM2) Escherichia coli […] strain. The method, boiled down: (§1)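 Panel of standard ATCC strains plus modified strains: methicillin-resistant, hyperpermeable, β-lactamase-producing (TEM1, TEM2, SHV) and β-lactamase-lacking. MIC determined in Mueller Hinton 2 medium, inoculum 10⁴ cells/mL, incubated 24 h at 37 °C.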

Test [2] has as its system Pseudomonas aeruginosa. Put plainly: In Vitro antibacterial activity against (Pa) hyperpermeable Pseudomonas aeruginosa […] strain. An outline of the steps:
as §1

In test [3] the test system is Escherichia coli. Put plainly: In Vitro antibacterial activity against (Ec) Escherichia coli ATCC 25922. An outline of the steps:
as §1

Test [4] has as its system Pseudomonas aeruginosa. Put plainly: In Vitro antibacterial activity against (Pa G242) hyperpermeable Pseudomonas aeruginosa strain. The method, boiled down:
as §1

Test [5] has as its system Pseudomonas aeruginosa. Put plainly: In Vitro antibacterial activity against (Pa) Pseudomonas aeruginosa ATCC 27853. The method, boiled down: as §1
The test system of test [6] is Escherichia coli. Put plainly: In Vitro antibacterial activity against (Ec L) Escherichia coli […] strain. An outline of the steps:
as §1

The test system of test [7] is Escherichia coli. Put plainly: In Vitro antibacterial activity against (Ec DC2) hyperpermeable Escherichia coli strain. The method, boiled down: as §1
For test [8], the system named is Staphylococcus aureus. Put plainly: In vitro antibacterial activity against Sa(I) Staphylococcus aureus ATCC 29213. The method, boiled down:
(§2)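 MIC was determined in Mueller Hinton 2 medium with an inoculum of 10⁴ cells/mL and incubation for 24 h at 37 °C. Strains: Sa(I) is S. aureus ATCC 29213; Sa MR(I) is a heterogeneous methicillin-resistant S. aureus; Sa MR(II) is a homogeneous methicillin-resistant S. aureus.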

For test [9], the system named is Staphylococcus aureus. Put plainly: In vitro antibacterial activity against Sa MR(II) homogeneous methicillin resistant Staphylococcus aureus. The method, boiled down: as §2
Test [10] relates to Staphylococcus aureus. Put plainly: In vitro antibacterial activity against Sa MR(I) heterogeneous methicillin resistant Staphylococcus aureus. An outline of the steps:
as §2

Test [11] deals with Escherichia coli. Put plainly: In Vitro antibacterial activity against (Ec SHV) Escherichia coli […] strain. The method, boiled down: as §1
For test [12], the system named is Escherichia coli. Put plainly: In Vitro antibacterial activity against (Ec TEM1) Escherichia coli […] strain. The method, boiled down: as §1
The subject of test [13] is Enterococcus faecalis. Put plainly: In Vitro antibacterial activity against (Ef) Enterococcus faecalis ATCC 29212. The method, boiled down:
as §1

Test [14] relates to Staphylococcus aureus. Put plainly: In vitro antibacterial activity against Sa(II) Staphylococcus aureus ATCC 25923. An outline of the steps: as §1

For the molecule `C[C@@H](O)[C@H]1C(=O)N2C(C(=O)O)=C(CN(C)C(CO)C(N)=O)S[C@H]12` (stereo partly specified), the MIC is 1 µg/mL (≈ 2.9 µM) in test [1]; 8 µg/mL (≈ 23.2 µM) in test [2]; 0.12 µg/mL (≈ 0.347 µM) in [3]; 1 µg/mL (≈ 2.9 µM) in test [4]; above 64 µg/mL in test [5]; 0.5 µg/mL (≈ 1.45 µM) in test [6]. Besides, the minimal inhibitory concentration (MIC) was determined as 1 µg/mL (≈ 2.9 µM) in test [7]; 0.12 µg/mL (≈ 0.347 µM) in [8]; 8 µg/mL (≈ 23.2 µM) in test [9]; 0.25 µg/mL (≈ 0.724 µM) in test [10]; 2 µg/mL (≈ 5.79 µM) in test [11]; 1 µg/mL (≈ 2.9 µM) in test [12]. Further, the MIC in [13] stood at 4 µg/mL (≈ 11.6 µM); in test [14], 0.06 µg/mL (≈ 0.174 µM).
In the case of `C[C@@H](O)[C@H]1C(=O)N2C(C(=O)O)=C(CN3C[C@H](O)C[C@@H]3C(N)=O)S[C@H]12`, the MIC is 2 µg/mL (≈ 5.6 µM) in test [1]; 0.5 µg/mL (≈ 1.4 µM) in [2]; 2 µg/mL (≈ 5.6 µM) in test [3]; 2 µg/mL (≈ 5.6 µM) in [4]; above 64 µg/mL in test [5]; 2 µg/mL (≈ 5.6 µM) in [6]. Besides, the MIC in test [7] was 2 µg/mL (≈ 5.6 µM); in test [8] it was 0.25 µg/mL (≈ 0.7 µM); in test [9], 8 µg/mL (≈ 22.4 µM); in test [10] it was 0.25 µg/mL (≈ 0.7 µM); in test [11], 2 µg/mL (≈ 5.6 µM); in test [12], 2 µg/mL (≈ 5.6 µM). The MIC was found to be 32 µg/mL (≈ 89.5 µM) in test [13] and 0.25 µg/mL (≈ 0.7 µM) in test [14].
`C[C@@H](O)[C@H]1C(=O)N2C(C(=O)O)=C(CN3CCCCC3C(N)=O)S[C@H]12` (stereo partly specified): the MIC in test [1] was 2 µg/mL (≈ 5.63 µM); in [2], 4 µg/mL (≈ 11.3 µM); in test [3], 1 µg/mL (≈ 2.81 µM); in test [4] it was 1 µg/mL (≈ 2.81 µM); in test [5], above 64 µg/mL; in test [6], 1 µg/mL (≈ 2.81 µM). Also, the MIC in [7] came out at 1 µg/mL (≈ 2.81 µM); in test [8], 0.12 µg/mL (≈ 0.338 µM); in test [9], 2 µg/mL (≈ 5.63 µM); in [10], 0.12 µg/mL (≈ 0.338 µM); in test [11], 2 µg/mL (≈ 5.63 µM); in test [12] it was 1 µg/mL (≈ 2.81 µM). Moreover, the MIC came to 16 µg/mL (≈ 45 µM) in test [13] and 0.06 µg/mL (≈ 0.169 µM) in test [14].
Take `C[C@@H](O)[C@H]1C(=O)N2C(C(=O)O)=C(CN3CC3C(N)=O)S[C@H]12` (stereo partly specified): the MIC in test [1] is 2 µg/mL (≈ 6.38 µM); in [2], 1 µg/mL (≈ 3.19 µM); in [3], 2 µg/mL (≈ 6.38 µM); in [4], 2 µg/mL (≈ 6.38 µM); in [5], above 64 µg/mL; in [6], 4 µg/mL (≈ 12.8 µM). The MIC in test [7] came to 4 µg/mL (≈ 12.8 µM); in test [8], 0.5 µg/mL (≈ 1.6 µM); in test [9], 8 µg/mL (≈ 25.5 µM); in [10], 0.25 µg/mL (≈ 0.798 µM); in test [11], 4 µg/mL (≈ 12.8 µM); in test [12] it was 2 µg/mL (≈ 6.38 µM). For the same molecule, the MIC in test [13] was found to be 16 µg/mL (≈ 51.1 µM); in test [14], 0.25 µg/mL (≈ 0.798 µM).
In the case of `C[C@@H](O)[C@H]1C(=O)N2C(C(=O)O)=C(CN(C)CCC(N)=O)S[C@H]12`, the minimum inhibitory concentration (MIC) in [1] was 1 µg/mL (≈ 3.04 µM); in [2], 2 µg/mL (≈ 6.07 µM); in test [3], 0.5 µg/mL (≈ 1.52 µM); in [4], 1 µg/mL (≈ 3.04 µM); in [5], above 64 µg/mL; in test [6], 1 µg/mL (≈ 3.04 µM). The MIC in [7] was determined as 2 µg/mL (≈ 6.07 µM); in test [8] it was 0.12 µg/mL (≈ 0.364 µM); in test [9] it was 2 µg/mL (≈ 6.07 µM); in test [10] it was 0.12 µg/mL (≈ 0.364 µM); in [11], 1 µg/mL (≈ 3.04 µM); in test [12], 1 µg/mL (≈ 3.04 µM). In addition, the results for the MIC in test [13] and in test [14] were 16 µg/mL (≈ 48.6 µM) and 0.06 µg/mL (≈ 0.182 µM), respectively.
On to `C[C@@H](O)[C@H]1C(=O)N2C(C(=O)O)=C(CN(C)C(Cc3ccccc3)C(N)=O)S[C@H]12` (stereo partly specified), for which the MIC in test [1] is above 64 µg/mL; in test [2] it was above 64 µg/mL; in test [3] it was 16 µg/mL (≈ 39.5 µM); in test [5], above 64 µg/mL; in [6] it was above 64 µg/mL; in [7], 1 µg/mL (≈ 2.47 µM). For the same molecule, the minimum inhibitory concentration (MIC) in test [8] stood at 0.12 µg/mL (≈ 0.296 µM); in [9] it was 2 µg/mL (≈ 4.93 µM); in test [10], 0.12 µg/mL (≈ 0.296 µM); in test [12], 32 µg/mL (≈ 78.9 µM); in test [13], 4 µg/mL (≈ 9.86 µM); in test [14] it was 0.015 µg/mL (≈ 0.037 µM).
For the molecule `C[C@@H](O)[C@H]1C(=O)N2C(C(=O)O)=C(CN(C)CC(=O)N3CCN(C)CC3)S[C@H]12`, the MIC in test [1] is 1 µg/mL (≈ 2.51 µM); in [2], 4 µg/mL (≈ 10 µM); in test [3], 0.5 µg/mL (≈ 1.25 µM); in test [4] it was 1 µg/mL (≈ 2.51 µM); in test [5], above 64 µg/mL; in test [6], 1 µg/mL (≈ 2.51 µM). In addition, the MIC in test [7] is 1 µg/mL (≈ 2.51 µM); in test [8], 0.25 µg/mL (≈ 0.627 µM); in test [9], 4 µg/mL (≈ 10 µM); in test [10] it was 0.5 µg/mL (≈ 1.25 µM); in test [11] it was 1 µg/mL (≈ 2.51 µM); in test [12] it was 1 µg/mL (≈ 2.51 µM). The MIC in test [13] amounted to 16 µg/mL (≈ 40.2 µM); in test [14] it was 0.25 µg/mL (≈ 0.627 µM).
